The source made the active and inactive calls. The calls are words filed in the database; no cut-off is given here.
Experiments:
[1] = system: Hepatitis C virus; assay: Antiviral activity against HCV1b infected in human Huh-7 cells assessed as inhibition of viral RNA replication after 96 hrs by ELISA assay in presence of 10% fetal calf serum; format: functional, organism-based, Hepacivirus hominis; settings: genotype 1b, Huh-7, 96 h
[2] = system: Hepatitis C virus; assay: Antiviral activity against HCV1b infected in human Huh-7 cells assessed as inhibition of viral RNA replication after 96 hrs by ELISA assay in presence of 50% normal human serum; format: functional, organism-based, Hepacivirus hominis; settings: genotype 1b, Huh-7, 96 h
[3] = AUC in Sprague-Dawley rat at 3 mg/kg, po; format: ADME, organism-based; design: dose 3 mg/kg, route oral; settings: plasma
Procedure, shortened: (§1)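 Single-dose rat PK with the compound given as its TFA salt to Sprague-Dawley rats (n = 3) in DMSO/PEG400/water 20%/60%/20%. Dosing was 3 mg/kg iv and 3 mg/kg po.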

[4] = Oral bioavailability in Sprague-Dawley rat at 3 mg/kg; format: ADME, organism-based; settings: in vivo; procedure, shortened: as §1
[5] = Intrinsic clearance in dog liver microsomes assessed per mg of protein; format: ADME, Canis lupus familiaris, Microsome
[6] = Intrinsic clearance in human liver microsomes assessed per mg of protein; format: ADME, Microsome
[7] = Ratio of drug level in liver to plasma in Sprague-Dawley rat liver at 3 mg/kg, po after 6 hrs; format: ADME, organism-based; design: dose 3 mg/kg, route oral
Procedure, shortened: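 Sprague-Dawley rats (n = 3) received the compound as its TFA salt in DMSO/PEG400/water 20%/60%/20%, as a single iv dose of 3 mg/kg or a single oral dose of 3 mg/kg. Liver tissue and plasma concentrations were measured 6 h after the oral dose.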

[8] = system: Hepatitis C virus; assay: Antiviral activity against HCV1a; format: functional, organism-based, Hepacivirus hominis; settings: subtype 1a
[9] = system: Hepatitis C virus; assay: Antiviral activity against HCV3a; format: functional, organism-based, Hepacivirus hominis; settings: genotype 3a
[10] = Clearance in Sprague-Dawley rat at 3 mg/kg, iv and 3 mg/kg, po; format: ADME, organism-based; settings: in vivo
Procedure, shortened: (§2)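 Single-dose PK of the bis-HCl salt, n = 3 per species (dog po n = 2). Intravenous doses: rat 3, dog 1, rhesus 2 mg/kg, in DMSO/PEG400/water 20%/60%/20%. Oral doses: rat 3, dog 2, rhesus 4 mg/kg, in PEG400 for rat and dog and PEG400/water 70%/30% for rhesus.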

[11] = Volume of distribution at steady state in Sprague-Dawley rat at 3 mg/kg, iv and 3 mg/kg, po; format: ADME, organism-based; settings: in vivo, read-out: Vdss
Procedure, shortened: (§3)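 Single iv and single oral doses, given as the bis-HCl salt, in rat, dog and rhesus, n = 3 per species (dog oral n = 2). The iv vehicle was DMSO/PEG400/water 20%/60%/20%. Oral vehicle was PEG400 for rat and dog and PEG400/water 70%/30% for rhesus. Values are mean ± SD.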

[12] = Terminal half life in Sprague-Dawley rat at 3 mg/kg, iv and 3 mg/kg, po; format: ADME, organism-based; settings: in vivo; procedure, shortened: as §2
[13] = Cmax in Sprague-Dawley rat at 3 mg/kg, iv and 3 mg/kg, po; format: ADME, organism-based; settings: in vivo; procedure, shortened: as §2
[14] = Terminal half life in dog at 1 mg/kg, iv and 2 mg/kg, po; format: ADME, organism-based, Canis lupus familiaris; settings: in vivo; procedure, shortened: as §3
[15] = Cmax in dog at 1 mg/kg, iv and 2 mg/kg, po; format: ADME, organism-based, Canis lupus familiaris; settings: in vivo; procedure, shortened: as §2
[16] = Oral bioavailability in dog at 2 mg/kg, po; format: ADME, organism-based, Canis lupus familiaris; settings: in vivo; procedure, shortened: as §2
[17] = Clearance in rhesus monkey at 2 mg/kg, iv and 4 mg/kg, po; format: ADME, organism-based, Macaca mulatta; settings: in vivo; procedure, shortened: as §2
[18] = Terminal half life in rhesus monkey at 2 mg/kg, iv and 4 mg/kg, po; format: ADME, organism-based, Macaca mulatta; settings: in vivo; procedure, shortened: as §3
[19] = Cmax in rhesus monkey at 2 mg/kg, iv and 4 mg/kg, po; format: ADME, organism-based, Macaca mulatta; settings: in vivo; procedure, shortened: as §2
[20] = Oral bioavailability in rhesus monkey at 4 mg/kg; format: ADME, organism-based, Macaca mulatta; settings: in vivo; procedure, shortened: as §2
[21] = Plasma protein binding in dog; format: ADME, cell-free, Canis lupus familiaris; settings: read-out: PPB (converted)
[22] = Intrinsic clearance in rat liver microsomes assessed per mg of protein in presence of UDPGA; format: ADME, Microsome
[23] = Intrinsic clearance in human liver microsomes assessed per mg of protein presence of UDPGA; format: ADME, Microsome
[24] = biological target: Cytochrome P450 3A4 (Homo sapiens, UniProt P08684); assay: Inhibition of CYP3A4 up to 50 uM; format: ADME
[25] = biological target: Cytochrome P450 2D6 (Homo sapiens, UniProt P10635); assay: Inhibition of CYP2D6 up to 50 uM; format: ADME
[26] = biological target: Cytochrome P450 2C9 (Homo sapiens, UniProt P11712); assay: Inhibition of CYP2C9 up to 50 uM; format: ADME
[27] = biological target: T1, Nuclear receptor subfamily 1 group I member 2 (Homo sapiens, UniProt O75469); assay: Inhibition of PXR activation up to 50 uM
T1 sequence (O75469 whole entry): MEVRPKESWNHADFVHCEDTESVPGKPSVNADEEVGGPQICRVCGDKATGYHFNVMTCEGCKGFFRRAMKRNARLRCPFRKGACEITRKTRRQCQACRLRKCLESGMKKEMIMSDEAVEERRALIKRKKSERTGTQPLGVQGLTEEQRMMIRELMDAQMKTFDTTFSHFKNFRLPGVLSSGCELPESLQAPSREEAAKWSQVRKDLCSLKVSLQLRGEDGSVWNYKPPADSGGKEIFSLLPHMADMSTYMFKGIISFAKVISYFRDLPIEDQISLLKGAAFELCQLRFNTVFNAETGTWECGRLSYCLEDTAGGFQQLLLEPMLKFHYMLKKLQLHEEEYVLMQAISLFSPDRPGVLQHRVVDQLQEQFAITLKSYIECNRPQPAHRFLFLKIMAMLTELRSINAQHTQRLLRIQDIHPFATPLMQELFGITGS

[28] = biological target: Protein kinase C alpha type (Homo sapiens, UniProt P17252); assay: Inhibition of PKCalpha
[29] = biological target: DNA polymerase beta (Homo sapiens) (UniProt P06746); assay: Inhibition of human DNA polymerase beta up to 50 uM
[30] = species: Homo sapiens; assay: Inhibition of human DNA polymerase gamma up to 50 uM
[31] = system: Mus musculus; assay: Toxicity in SCID mouse assessed as mortality at 50 mg/kg, ip bid for 5 days; format: organism-based; design: dose 50 mg/kg, route intraperitoneal; settings: in vivo, 120 h
[32] = system: Mus musculus; assay: Toxicity in SCID mouse assessed as change in body weight at 50 mg/kg, ip bid for 5 days; format: organism-based; design: dose 50 mg/kg, route intraperitoneal; settings: in vivo, 120 h
Procedure, shortened: (§4)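 Non-infected SCID mice (n = 3) received 50 mg/kg by intraperitoneal injection twice daily for five consecutive days, as a tolerability run before the infected-mouse study. Body and organ weights were checked for gross changes. Plasma compound levels were measured 12 h after the last dose.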

[33] = system: Mus musculus; assay: Toxicity in SCID mouse assessed as change in organ weight at 50 mg/kg, ip bid for 5 days; format: organism-based; design: dose 50 mg/kg, route intraperitoneal; settings: in vivo, 120 h; procedure, shortened: as §4
[34] = Plasma concentration in HCV1b infected humanized uPA+/+-SCID mouse at 50 mg/kg, ip bid for 4 days measured 12 hrs after last post dose; format: ADME, organism-based; design: dose 50 mg/kg, route intraperitoneal
Procedure, shortened: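 Three humanized uPA+/+-SCID mice infected with genotype 1b HCV received 10 or 50 mg/kg ip twice daily for 4 days, in PEG400/water 30%/70%. Trough plasma concentration was taken 12 h after the last dose.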

[35] = system: Hepatitis C virus; assay: Antiviral activity against HCV1b infected in humanized uPA+/+-SCID mouse assessed as reduction of plasma viral RNA level at 10 mg/kg, ip bid for 4 days; format: functional, Hepacivirus hominis; settings: route intraperitoneal
Procedure, shortened: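 Chimeric uPA+/+-SCID mice with human hepatocytes, infected with genotype 1b HCV, were dosed twice daily. The drop in plasma HCV RNA is given as mean log10. Plasma drug concentration was measured 12 h after the last dose.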

Cytochrome P450 3A4, sequence (P08684 whole entry): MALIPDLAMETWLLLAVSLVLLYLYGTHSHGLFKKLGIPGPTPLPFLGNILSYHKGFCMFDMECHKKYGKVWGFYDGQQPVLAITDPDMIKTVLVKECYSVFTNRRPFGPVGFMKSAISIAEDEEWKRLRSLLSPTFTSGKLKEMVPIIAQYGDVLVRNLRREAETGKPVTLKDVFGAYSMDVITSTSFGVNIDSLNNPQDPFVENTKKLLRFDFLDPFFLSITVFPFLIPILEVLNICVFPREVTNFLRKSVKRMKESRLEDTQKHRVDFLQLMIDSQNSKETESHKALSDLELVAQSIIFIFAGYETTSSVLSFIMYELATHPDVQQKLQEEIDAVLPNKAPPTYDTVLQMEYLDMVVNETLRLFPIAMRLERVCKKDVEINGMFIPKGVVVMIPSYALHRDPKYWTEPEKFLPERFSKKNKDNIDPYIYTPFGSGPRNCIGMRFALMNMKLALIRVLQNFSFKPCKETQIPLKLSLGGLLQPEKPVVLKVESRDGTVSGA
Cytochrome P450 2C9, sequence (P11712 whole entry): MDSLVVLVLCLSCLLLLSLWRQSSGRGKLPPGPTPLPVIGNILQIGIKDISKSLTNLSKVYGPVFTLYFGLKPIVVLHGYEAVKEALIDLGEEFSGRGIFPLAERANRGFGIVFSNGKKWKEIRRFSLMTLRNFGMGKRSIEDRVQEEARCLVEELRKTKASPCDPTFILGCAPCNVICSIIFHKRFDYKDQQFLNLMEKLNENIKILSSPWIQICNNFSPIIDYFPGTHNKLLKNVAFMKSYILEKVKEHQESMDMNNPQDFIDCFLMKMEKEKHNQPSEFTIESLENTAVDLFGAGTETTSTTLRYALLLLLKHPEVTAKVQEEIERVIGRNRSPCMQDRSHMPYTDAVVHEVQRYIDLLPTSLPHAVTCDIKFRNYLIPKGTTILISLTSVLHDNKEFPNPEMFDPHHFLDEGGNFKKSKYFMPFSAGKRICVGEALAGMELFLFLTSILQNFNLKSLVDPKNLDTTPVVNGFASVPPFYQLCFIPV
Cytochrome P450 2D6, sequence (P10635 whole entry): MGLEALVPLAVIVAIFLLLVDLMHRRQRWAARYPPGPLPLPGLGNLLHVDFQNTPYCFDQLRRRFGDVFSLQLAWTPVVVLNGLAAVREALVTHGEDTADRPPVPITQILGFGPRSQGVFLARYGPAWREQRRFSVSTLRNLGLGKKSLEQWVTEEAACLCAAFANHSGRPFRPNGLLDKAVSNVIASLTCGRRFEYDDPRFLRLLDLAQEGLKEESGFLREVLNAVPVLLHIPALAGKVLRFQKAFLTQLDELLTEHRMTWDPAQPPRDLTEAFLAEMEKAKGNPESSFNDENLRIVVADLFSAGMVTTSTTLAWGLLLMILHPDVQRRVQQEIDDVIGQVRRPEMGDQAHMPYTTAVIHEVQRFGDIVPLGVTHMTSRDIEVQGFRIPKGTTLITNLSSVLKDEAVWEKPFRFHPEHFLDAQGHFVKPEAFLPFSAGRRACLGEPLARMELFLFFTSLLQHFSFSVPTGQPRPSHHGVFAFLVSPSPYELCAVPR

`CN(C)CCN(C)[C@H]1COc2ccccc2-c2c(C3CCCCC3)c3ccc(C(=O)O)cc3n2C1` [MK-3281] showed an EC50 [1] of 38 nM, an EC50 [2] of 110 nM and an AUC [3] of 2.4 µM·h. It also gave a bioavailability [4] of 49%, a microsomal CLint [5] of 3 µL/min/mg and a microsomal CLint [6] of 7 µL/min/mg. For the same compound, the Kp at 6 h [7] was 5, the EC50 [8] was 28 nM and the EC50 [9] was 37 nM. It also gave a clearance [10] of 22 mL/min/kg, a Vd [11] of 3.7 L/kg and a half-life [12] of 3.4 h. It also gave a Cmax [13] of 500 nM, a half-life [14] of 6.1 h and a Cmax [15] of 1000 nM. For the same compound, the bioavailability [16] was 78%, the clearance [17] was 7 mL/min/kg and the half-life [18] was 5.7 h. It also gave a Cmax [19] of 800 nM, a bioavailability [20] of 35% and a fraction unbound [21] of 0.027. The microsomal CLint [22] was < 4 µL/min/mg, the microsomal CLint [23] was < 4 µL/min/mg and the “inhibition (INH)” value [24] was “Not Active”. For the same compound, the “inhibition (INH)” value [25] was “Not Active”, the “inhibition (INH)” value [26] was “Not Active” and the “inhibition (INH)” value [27] was “Not Active”. The IC50 [28] was 59000 nM, the inhibition [29] was “inactive” and the inhibition [30] was “inactive”. The Activity [31] was “Non-toxic”, the Activity [32] was “Non-toxic” and the Activity [33] was “Non-toxic”. The concentration at 12 h [34] was 2600 nM and the “fold change (FC)” value [35] was 1.4.

Reference: ChEMBL document CHEMBL1649090, “Discovery of (7R)-14-cyclohexyl-7-{[2-(dimethylamino)ethyl](methyl) amino}-7,8-dihydro-6H-indolo[1,2-e][1,5]benzoxazocine-11-carboxylic acid (MK-3281), a potent and orally bioavailable finger-loop inhibitor of the hepatitis C virus NS5B polymerase” (J Med Chem, 2011)
